Tests used:
HCT-116 = experiment: Cytotoxicity against human HCT116 cells after 72 hrs by MTT assay; type: functional, cell-based; conditions: HCT-116, 72 h
Method in brief: (§1)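 Cells seeded at 3.5 × 10⁴ cells/mL and pre-incubated 24 h at 37 °C, 5% CO₂; compounds diluted in DMSO and added for a further 72 h, with DMSO (final 0.5%) as control. Surviving cells measured by MTT, OD read at 492/620 nm; IC50 as mean of triplicate experiments.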

PC-3 = experiment: Cytotoxicity against human PC3 cells after 72 hrs by MTT assay; type: functional, cell-based; conditions: PC-3, 72 h; method in brief: as §1
[1] = Cytotoxicity against human U87MG cells after 72 hrs by MTT assay; type: functional, cell-based, U-87MG ATCC; conditions: U-87 MG; method in brief: as §1
HepG2 = experiment: Cytotoxicity against human HepG2 after 72 hrs by MTT assay; type: functional, cell-based; conditions: HepG2, 72 h; method in brief: as §1
SK-OV-3 = experiment: Cytotoxicity against human SKOV3 cells after 72 hrs by MTT assay; type: functional, cell-based; conditions: SK-OV-3, 72 h; method in brief: as §1
[2] = Cytotoxicity against human L02 cells after 72 hrs by MTT assay; type: cell-based; conditions: L02, 72 h; method in brief: as §1
[3] = Cytotoxicity against human HK2 cells after 72 hrs by MTT assay; type: cell-based; conditions: HK-2, 72 h; method in brief: as §1
CCRF S-180 [4] = experiment: Antitumor activity against mouse S180 cells xenografted in ip dosed ICR mouse assessed as tumor growth suppression administered qd for 7 days measured on day 8; type: functional, organism-based
Method in brief: (§2)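 S-180 sarcoma cells implanted in ICR mice (2.5 × 10⁶ or 3 × 10⁶ cells/animal, depending on batch); ten animals per group, allocated by body weight. Dosed intraperitoneally once daily for seven consecutive days in 0.9% physiological saline; saline-only model group and amonafide 30 mg/kg positive control. Body weights recorded every two days; tumours excised and weighed 24 h after last injection; suppression relative to control group.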

CCRF S-180 [5] = experiment: Antitumor activity against mouse S180 cells xenografted in ICR mouse assessed as tumor growth suppression at 30 mg/kg, ip qd for 7 days measured on day 8 relative to control; type: functional; conditions: route intraperitoneal; method in brief: as §2
CCRF S-180 [6] = experiment: Antitumor activity against mouse S180 cells xenografted in ICR mouse assessed as tumor growth suppression at 45 mg/kg, ip qd for 7 days measured on day 8 relative to control; type: functional; conditions: route intraperitoneal; method in brief: as §2
CCRF S-180 [7] = experiment: Antitumor activity against mouse S180 cells xenografted in ICR mouse assessed as tumor growth suppression at 60 mg/kg, ip qd for 7 days measured on day 8 relative to control; type: functional; conditions: route intraperitoneal; method in brief: as §2
CCRF S-180 [8] = experiment: Antitumor activity against mouse S180 cells xenografted in ICR mouse assessed as tumor growth suppression at 7.5 mg/kg, ip qd for 7 days measured on day 8; type: functional; conditions: route intraperitoneal; method in brief: as §2
Mus musculus = experiment: Toxicity in mouse S180 cells xenografted ICR mouse assessed as mortality at 15 to 30 mg/kg, ip qd for 7 days; type: organism-based, CCRF S-180; set-up: dose 15-30 mg/kg, route intraperitoneal; conditions: in vivo, 168 h
Method in brief: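 S-180 sarcoma cells implanted into ICR mice (3 × 10⁶ cells/animal for this batch), ten animals per group allocated by weight. Drug dissolved in 0.9% saline (stock 0.75–3 mg/mL) and given intraperitoneally once daily for seven consecutive days at 7.5, 15 or 30 mg/kg; saline-only model group. Body weight recorded every two days; tumors excised and weighed 24 h after last injection.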

For `CCCCn1nnc2cc3c4c(cccc4c21)C(=O)N(CCN(C)C)C3=O`, the IC50 (HCT-116) was 1820 nM, the IC50 (PC-3) was 4770 nM and the IC50 [1] was 1460 nM. It also gave an IC50 (HepG2) of 1010 nM and an IC50 (SK-OV-3) of 2550 nM.

`CN(C)CCCN1C(=O)c2cccc3c2c(cc2nnn(CCO)c23)C1=O` gave an IC50 (HCT-116) of 7730 nM, an IC50 (PC-3) of 25000 nM and an IC50 [1] of 4310 nM. The IC50 (HepG2) was 5210 nM and the IC50 (SK-OV-3) was 9640 nM.

`Cn1nnc2cc3c4c(cccc4c21)C(=O)N(CC[N+](C)(C)[O-])C3=O` showed an IC50 (HCT-116) of over 10000 nM, an IC50 (PC-3) of over 10000 nM and an IC50 [1] of over 10000 nM. It also gave an IC50 (HepG2) of over 10000 nM, an IC50 (SK-OV-3) of over 10000 nM and an IC50 [2] of 142000 nM. The IC50 [3] was 108000 nM, the Activity (CCRF S-180 [4]) was “Dose-dependent effect” and the Activity (CCRF S-180 [5]) was 4.83%. It also gave an Activity (CCRF S-180 [6]) of 46.18% and an Activity (CCRF S-180 [7]) of 62.74%.

With `CN(C)CCCN1C(=O)c2cccc3c2c(cc2nnn(C)c23)C1=O` the IC50 (HCT-116) was 1350 nM, the IC50 (PC-3) was 3210 nM and the IC50 [1] was 1140 nM. For the same compound, the IC50 (HepG2) was 970 nM and the IC50 (SK-OV-3) was 2000 nM.

Work on `CN(C)CCCn1nnc2cc3c4c(cccc4c21)C(=O)N(CCN(C)C)C3=O` yielded an IC50 (HCT-116) of 150 nM, an IC50 (PC-3) of 710 nM and an IC50 [1] of 140 nM. For the same compound, the IC50 (HepG2) was 180 nM and the IC50 (SK-OV-3) was 400 nM.

`CN(C)CCN1C(=O)c2cccc3cc(N)cc(c23)C1=O` [AMONAFIDE] showed an IC50 (HCT-116) of 4550 nM, an IC50 (PC-3) of 8050 nM and an IC50 [1] of 2800 nM. For the same compound, the IC50 (HepG2) was 1410 nM and the IC50 (SK-OV-3) was 8830 nM.

For `CCCCn1nnc2cc3c4c(cccc4c21)C(=O)N(CCCN(C)C)C3=O`, the IC50 (HCT-116) was 6340 nM, the IC50 (PC-3) was 15500 nM and the IC50 [1] was 6320 nM. For the same compound, the IC50 (HepG2) was 5770 nM and the IC50 (SK-OV-3) was 8930 nM.

Work on `COc1ccc(Nc2cc3c4c(cccc4c2)C(=O)N(CCN(C)C)C3=O)cc1` yielded an IC50 (HCT-116) of 1240 nM, an IC50 (PC-3) of 1620 nM and an IC50 [1] of 2520 nM. For the same compound, the IC50 (HepG2) was 900 nM and the IC50 (SK-OV-3) was 2340 nM.

`CN(C)CCN1C(=O)c2cccc3c2c(cc2nnn(CCO)c23)C1=O` showed an IC50 (HCT-116) of 1420 nM, an IC50 (PC-3) of 4290 nM and an IC50 [1] of 1220 nM. The IC50 (HepG2) was 1070 nM and the IC50 (SK-OV-3) was 2530 nM.

For `CN(C)CCN1C(=O)c2cccc3c2c(cc2nnn(CCN(C)C)c23)C1=O`, the IC50 (HCT-116) was 190 nM, the IC50 (PC-3) was 730 nM and the IC50 [1] was 130 nM. The IC50 (HepG2) was 170 nM and the IC50 (SK-OV-3) was 350 nM.

Compound `CN(C)CCCN1C(=O)c2cccc3c2c(cc2nnn(CCCN(C)C)c23)C1=O` has an IC50 (HCT-116) of 350 nM, an IC50 (PC-3) of 1200 nM and an IC50 [1] of 300 nM. For the same compound, the IC50 (HepG2) was 290 nM and the IC50 (SK-OV-3) was 460 nM.

For `CN(C)CCN1C(=O)c2cccc3cc(Nc4ccc([N+](=O)[O-])cc4)cc(c23)C1=O`, the IC50 (HCT-116) was 620 nM, the IC50 (PC-3) was 410 nM and the IC50 [1] was 620 nM. For the same compound, the IC50 (HepG2) was 410 nM and the IC50 (SK-OV-3) was 1320 nM.

Work on `CN(C)CCCN1C(=O)c2cccc3c2c(cc2nnn(CCN(C)C)c23)C1=O` yielded an IC50 (HCT-116) of 390 nM, an IC50 (PC-3) of 3280 nM and an IC50 [1] of 370 nM. For the same compound, the IC50 (HepG2) was 780 nM and the IC50 (SK-OV-3) was 640 nM.

With `CN(C)CCN1C(=O)c2cccc3c2c(cc2nnn(C)c23)C1=O` the IC50 (HCT-116) was 650 nM, the IC50 (PC-3) was 1580 nM and the IC50 [1] was 450 nM. It also gave an IC50 (HepG2) of 680 nM, an IC50 (SK-OV-3) of 1170 nM and an IC50 [2] of 1770 nM. For the same compound, the IC50 [3] was 990 nM, the Activity (CCRF S-180 [8]) was 26.25% and the Activity (Mus musculus) was “Toxic”.
